# Results: PMC5879491 (Journal of the American Chemical Society, 2018)
# Assays:
# H3R [1] = biological target: T1, H3R (Homo sapiens, UniProt Q9Y5N1); format: binding; settings: for effect of illumination of compound solution at 360 ± 20 nm on affinity: data not shown
# Method in brief: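 A 1 mM stock of test compound was either illuminated at 360 ± 20 nm to PSS (checked by LC–MS) or kept dark; all later handling was in darkness. Competition ran at 10^-5 to 10^-12 M against 1.6 nM [3H]-Nα-methylhistamine. Membranes were homogenates of HEK293T cells PEI-transfected 48 h with human H3R (445 isoform). Incubation was 2 h at 25 °C in 50 mM Tris–HCl pH 7.4, followed by GF/C filtration and scintillation counting. Ki was obtained by Cheng–Prusoff; the shift was pKi cis minus pKi trans.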
# H3R [2] = biological target: T1, H3R; test: Two-electrode voltage clamp; format: cell-based
# [3] = Real-time photoisomerization rate by UV-vis under perpendicular illumination; format: physicochemical; settings: 25 μM in 50 mM Tris-HCl pH 7.4 + 1% DMSO-d6
# Method in brief: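 Real-time kinetics: test compound at 25 μM in 50 mM Tris–HCl pH 7.4 with 1% DMSO-d6. Illumination alternated between 360 ± 20 nm and 434 ± 9 nm, delivered perpendicular to the spectrometer beam. Spectra were taken at 1 s intervals, with absorbance followed at 344 or 319 nm depending on compound. Photoisomerization half-lives came from fits to the absorbance data.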
# [4] = Photostability and fatigue resistance under prolonged or repeated illumination; format: physicochemical
# hH4R = hH4R (Homo sapiens, UniProt Q9H3N8); test: H4R radioligand binding
# hH2R = hH2R (Homo sapiens, UniProt P25021); test: H2R radioligand binding
# Sequence of hH2R (P25021 whole entry): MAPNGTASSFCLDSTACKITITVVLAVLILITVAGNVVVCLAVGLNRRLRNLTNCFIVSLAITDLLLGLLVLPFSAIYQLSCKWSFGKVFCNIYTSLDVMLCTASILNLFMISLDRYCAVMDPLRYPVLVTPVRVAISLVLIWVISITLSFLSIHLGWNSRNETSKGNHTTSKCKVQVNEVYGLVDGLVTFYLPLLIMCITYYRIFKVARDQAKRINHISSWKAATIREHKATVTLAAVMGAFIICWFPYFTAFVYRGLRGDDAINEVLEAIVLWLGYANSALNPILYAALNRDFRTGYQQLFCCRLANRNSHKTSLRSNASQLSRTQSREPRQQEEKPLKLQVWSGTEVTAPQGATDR
# T1 sequence (Q9Y5N1 whole entry, canonical isoform): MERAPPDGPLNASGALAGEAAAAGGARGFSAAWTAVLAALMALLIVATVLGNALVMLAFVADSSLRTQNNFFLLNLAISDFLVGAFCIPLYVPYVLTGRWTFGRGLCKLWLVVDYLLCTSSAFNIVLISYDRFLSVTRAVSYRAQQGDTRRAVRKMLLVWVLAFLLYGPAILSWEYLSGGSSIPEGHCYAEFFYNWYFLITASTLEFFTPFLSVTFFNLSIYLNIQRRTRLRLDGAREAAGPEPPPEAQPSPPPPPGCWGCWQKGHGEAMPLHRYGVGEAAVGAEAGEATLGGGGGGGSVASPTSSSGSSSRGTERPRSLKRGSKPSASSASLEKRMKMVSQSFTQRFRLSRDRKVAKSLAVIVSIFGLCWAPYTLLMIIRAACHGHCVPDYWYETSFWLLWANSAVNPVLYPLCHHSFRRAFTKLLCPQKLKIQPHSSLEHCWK
# Sequence of hH4R (Q9H3N8 whole entry): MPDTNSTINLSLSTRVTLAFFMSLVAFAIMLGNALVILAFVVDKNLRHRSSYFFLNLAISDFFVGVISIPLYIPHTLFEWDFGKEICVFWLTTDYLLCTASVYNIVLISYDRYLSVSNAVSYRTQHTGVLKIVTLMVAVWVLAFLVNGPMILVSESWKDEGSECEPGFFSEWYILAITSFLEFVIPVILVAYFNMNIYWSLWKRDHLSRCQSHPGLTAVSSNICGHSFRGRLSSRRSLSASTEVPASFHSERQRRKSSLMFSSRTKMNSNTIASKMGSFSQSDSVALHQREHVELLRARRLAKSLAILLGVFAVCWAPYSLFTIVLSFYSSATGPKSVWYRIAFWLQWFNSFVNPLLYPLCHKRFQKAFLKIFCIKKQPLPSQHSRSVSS
compound,measurement,setting,value
O=C(c1ccc2cc(OCCCN3CCCCC3)ccc2c1)N1CCCC1 [Compound 1],effect of illumination of compound solution at 360 ± 20 nm on affinity,H3R [1],not affected
O=C(c1cccc(/N=N/c2cccc(OCCCN3CCCCC3)c2)c1)N1CCCC1 [Compound 28],increase in H3R binding affinity upon photoisomerization,"H3R [1]; illumination at 360 nm, PSS cis vs trans, listed as VUF14738",over 10 fold
same,change in current upon superfusion of compound only,H3R [2]; noninjected and H3R-GIRK expressing oocytes,did not result in changes in current
same,photoisomerization half-life,[3]; illumination 360 ± 20 nm,16 ± 0.9 s
same,photoisomerization half-life,[3]; illumination 434 ± 9 nm,11 ± 0.3 s
same,photodegradation (1H NMR and LC-MS),"[4]; 48 h illumination at 360 ± 20 nm, 0.77 mW/mm^2",no apparent photodegradation
same,resistance to fatigue / photobleaching,"[4]; over 1000 isomerization cycles, 360 ± 20 and 434 ± 9 nm, 20 s intervals",highly resistant to photobleaching
same,affinity for H4R,hH4R,no measurable affinity
same,affinity for H2R,hH2R,no measurable affinity
NCCc1c[nH]cn1 [Histamine],effect of illumination of compound solution at 360 ± 20 nm on affinity,H3R [1],not affected
NC(=NCc1ccc(Cl)cc1)SCCCc1cnc[nH]1 [clobenpropit],inhibition of GIRK channel activation by histamine (1 μM),"H3R [2]; simultaneous superfusion, 1 μM",fully inhibited
pertussis toxin,inhibition of GIRK channel activation by histamine (1 μM),"H3R [2]; pretreating the oocytes, 1.37 ng/oocyte",fully inhibited
